Reference: ChEMBL document CHEMBL5696442, “Discovery of type II inhibitors of TGFβ-activated kinase 1 (TAK1) and mitogen-activated protein kinase kinase kinase kinase 2 (MAP4K2)” (J Med Chem, 2015)

Tests used:
[1] = molecular target: Tyrosine-protein kinase Fes/Fps (Homo sapiens, UniProt P07332); assay: Inhibition of FES Lys1 labeling site in human Huh-7 cell lysate at 1 uM by KiNativ Profiling analysis relative to control; format: subcellular
[2] = molecular target: p38 delta/gamma (Homo sapiens) (UniProt O15264+P53778); assay: Inhibition of p38delta/gamma Lys2 labeling site in human A-375 cells at 0.5 uM by KiNativ Profiling analysis relative to control; format: cell-based
[3] = molecular target: Tyrosine-protein kinase ABL1 (Homo sapiens, UniProt P00519); assay: Inhibition of ABL ACT labeling site in human A-375 cells at 0.5 uM by KiNativ Profiling analysis relative to control; format: cell-based
Tyrosine-protein kinase ABL1, sequence (P00519 whole entry): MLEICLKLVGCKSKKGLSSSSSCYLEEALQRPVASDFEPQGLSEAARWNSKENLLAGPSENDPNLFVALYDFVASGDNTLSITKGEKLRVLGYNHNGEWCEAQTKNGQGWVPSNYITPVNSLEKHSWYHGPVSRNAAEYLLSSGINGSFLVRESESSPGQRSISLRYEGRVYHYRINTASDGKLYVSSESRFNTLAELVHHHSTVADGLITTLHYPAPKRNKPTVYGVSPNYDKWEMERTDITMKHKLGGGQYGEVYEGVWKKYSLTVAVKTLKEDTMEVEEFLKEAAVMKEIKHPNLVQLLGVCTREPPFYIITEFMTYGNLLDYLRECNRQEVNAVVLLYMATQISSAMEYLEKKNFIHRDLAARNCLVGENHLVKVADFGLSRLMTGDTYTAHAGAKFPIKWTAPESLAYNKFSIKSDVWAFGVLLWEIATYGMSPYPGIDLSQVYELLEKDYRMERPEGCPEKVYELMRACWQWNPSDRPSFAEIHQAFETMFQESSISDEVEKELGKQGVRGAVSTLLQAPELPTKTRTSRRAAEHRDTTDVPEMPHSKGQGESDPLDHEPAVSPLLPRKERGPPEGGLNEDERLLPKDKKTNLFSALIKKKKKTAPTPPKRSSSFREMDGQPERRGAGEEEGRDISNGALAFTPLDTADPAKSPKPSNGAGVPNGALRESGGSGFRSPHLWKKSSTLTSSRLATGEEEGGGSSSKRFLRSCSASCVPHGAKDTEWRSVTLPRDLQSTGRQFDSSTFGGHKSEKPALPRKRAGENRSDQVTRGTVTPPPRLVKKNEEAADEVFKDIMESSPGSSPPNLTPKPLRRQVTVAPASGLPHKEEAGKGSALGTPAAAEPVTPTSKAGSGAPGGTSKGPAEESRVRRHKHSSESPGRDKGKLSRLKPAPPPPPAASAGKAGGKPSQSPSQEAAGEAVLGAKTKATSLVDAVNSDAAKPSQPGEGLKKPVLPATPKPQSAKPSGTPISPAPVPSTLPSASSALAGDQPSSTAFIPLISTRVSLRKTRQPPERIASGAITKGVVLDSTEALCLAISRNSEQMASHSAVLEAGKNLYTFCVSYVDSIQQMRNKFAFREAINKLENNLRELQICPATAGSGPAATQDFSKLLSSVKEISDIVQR
In short: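 Intact A375 melanoma cells were treated with compound at 5 or 0.5 μM, then lysed. Lysate kinases were labeled with a lysine-reactive ATP or ADP-biotin probe (KiNativ). Inhibition is read as protection of each kinase labeling site from probe labeling.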

[4] = molecular target: Tyrosine-protein kinase CSK (Homo sapiens, UniProt P41240); assay: Inhibition of CSK (unknown origin) ACT labeling site by KiNativ Profiling analysis
Tyrosine-protein kinase CSK, sequence (P41240 whole entry): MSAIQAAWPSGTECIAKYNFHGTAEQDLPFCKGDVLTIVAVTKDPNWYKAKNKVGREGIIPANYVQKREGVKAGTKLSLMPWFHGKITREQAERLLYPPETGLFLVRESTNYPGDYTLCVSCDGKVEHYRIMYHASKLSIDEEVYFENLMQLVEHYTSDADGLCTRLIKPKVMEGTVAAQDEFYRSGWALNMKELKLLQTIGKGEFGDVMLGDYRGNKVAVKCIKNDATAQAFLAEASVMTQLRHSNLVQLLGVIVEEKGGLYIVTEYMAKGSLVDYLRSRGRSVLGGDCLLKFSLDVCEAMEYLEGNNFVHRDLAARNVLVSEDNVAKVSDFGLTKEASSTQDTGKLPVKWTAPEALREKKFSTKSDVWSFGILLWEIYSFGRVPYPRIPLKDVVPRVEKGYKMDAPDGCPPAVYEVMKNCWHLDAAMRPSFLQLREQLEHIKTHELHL

[5] = molecular target: Phosphatidylinositol 3-kinase catalytic subunit type 3 (Homo sapiens) (UniProt Q8NEB9); assay: Inhibition of PIK3C3 ATP labeling site in human A-375 cells at 5 uM by KiNativ Profiling analysis relative to control; format: cell-based
Phosphatidylinositol 3-kinase catalytic subunit type 3 (Homo sapiens), sequence (Q8NEB9 whole entry): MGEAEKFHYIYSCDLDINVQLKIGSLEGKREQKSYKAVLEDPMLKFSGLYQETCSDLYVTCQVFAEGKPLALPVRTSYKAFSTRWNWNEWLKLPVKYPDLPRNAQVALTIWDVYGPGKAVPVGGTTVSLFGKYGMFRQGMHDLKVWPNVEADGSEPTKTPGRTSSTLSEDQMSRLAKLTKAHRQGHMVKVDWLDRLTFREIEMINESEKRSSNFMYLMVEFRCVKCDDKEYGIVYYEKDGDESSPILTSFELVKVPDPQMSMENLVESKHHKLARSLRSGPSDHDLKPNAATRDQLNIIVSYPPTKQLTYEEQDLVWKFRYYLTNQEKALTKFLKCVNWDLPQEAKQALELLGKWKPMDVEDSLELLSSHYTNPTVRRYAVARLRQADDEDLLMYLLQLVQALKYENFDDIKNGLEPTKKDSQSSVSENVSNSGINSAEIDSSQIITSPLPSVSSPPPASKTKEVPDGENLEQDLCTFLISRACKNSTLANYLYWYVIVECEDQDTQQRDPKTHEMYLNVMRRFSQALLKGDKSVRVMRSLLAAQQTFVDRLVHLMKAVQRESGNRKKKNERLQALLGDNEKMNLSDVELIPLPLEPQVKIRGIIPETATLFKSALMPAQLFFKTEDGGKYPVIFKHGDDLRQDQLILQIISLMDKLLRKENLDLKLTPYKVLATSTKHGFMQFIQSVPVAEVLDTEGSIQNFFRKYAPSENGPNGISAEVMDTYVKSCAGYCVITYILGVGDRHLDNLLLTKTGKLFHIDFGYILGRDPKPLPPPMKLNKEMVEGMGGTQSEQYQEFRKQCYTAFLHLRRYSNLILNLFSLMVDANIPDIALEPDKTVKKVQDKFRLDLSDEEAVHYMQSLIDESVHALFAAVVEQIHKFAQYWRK

[6] = molecular target: T1, Scaffold protein ILK (Homo sapiens) (UniProt Q13418); assay: Inhibition of ILK Lys1 labeling site in human A-375 cells at 0.5 uM by KiNativ Profiling analysis relative to control; format: cell-based
T1 sequence (whole entry): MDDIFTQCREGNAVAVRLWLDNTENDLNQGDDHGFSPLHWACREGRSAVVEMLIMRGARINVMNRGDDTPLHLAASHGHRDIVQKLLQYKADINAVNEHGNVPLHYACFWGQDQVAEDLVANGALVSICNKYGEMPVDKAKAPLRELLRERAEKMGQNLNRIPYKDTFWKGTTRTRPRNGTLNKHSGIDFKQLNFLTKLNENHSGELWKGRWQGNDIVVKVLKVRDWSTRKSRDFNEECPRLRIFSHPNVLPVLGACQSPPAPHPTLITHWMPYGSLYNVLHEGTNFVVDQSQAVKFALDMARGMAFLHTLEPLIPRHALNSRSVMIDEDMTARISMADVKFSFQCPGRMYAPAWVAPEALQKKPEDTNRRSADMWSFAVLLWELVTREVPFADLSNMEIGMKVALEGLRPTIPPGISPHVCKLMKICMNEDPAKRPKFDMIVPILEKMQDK

[7] = molecular target: Serine/threonine-protein kinase 25 (Homo sapiens) (UniProt O00506); assay: Inhibition of YSK1 ACT labeling site in human A-375 cells at 0.5 uM by KiNativ Profiling analysis relative to control; format: cell-based
Serine/threonine-protein kinase 25 (Homo sapiens), sequence (O00506 whole entry, looked up, canonical isoform): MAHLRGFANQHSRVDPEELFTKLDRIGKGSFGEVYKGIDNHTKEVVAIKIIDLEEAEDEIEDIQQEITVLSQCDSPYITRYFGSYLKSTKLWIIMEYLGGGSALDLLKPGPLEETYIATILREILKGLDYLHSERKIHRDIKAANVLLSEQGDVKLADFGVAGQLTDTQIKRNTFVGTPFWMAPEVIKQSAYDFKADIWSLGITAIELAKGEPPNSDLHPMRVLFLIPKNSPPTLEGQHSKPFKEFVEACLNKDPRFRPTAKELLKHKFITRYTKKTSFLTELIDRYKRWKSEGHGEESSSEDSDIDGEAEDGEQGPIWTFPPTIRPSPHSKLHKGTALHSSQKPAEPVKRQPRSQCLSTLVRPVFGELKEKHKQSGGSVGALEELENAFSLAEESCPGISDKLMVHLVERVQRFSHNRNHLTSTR

[8] = molecular target: Phosphatidylinositol 4,5-bisphosphate 3-kinase catalytic subunit beta isoform (Homo sapiens) (UniProt P42338); assay: Inhibition of PIK3CB ATP labeling site in human A-375 cells at 0.5 uM by KiNativ Profiling analysis relative to control; format: cell-based
[9] = molecular target: T2, Serine/threonine-protein kinase TAO3 (Homo sapiens) (UniProt Q9H2K8); assay: Inhibition of TAO3 Lys2 labeling site in human A-375 cells at 0.5 uM by KiNativ Profiling analysis relative to control; format: cell-based
T2 sequence (whole entry): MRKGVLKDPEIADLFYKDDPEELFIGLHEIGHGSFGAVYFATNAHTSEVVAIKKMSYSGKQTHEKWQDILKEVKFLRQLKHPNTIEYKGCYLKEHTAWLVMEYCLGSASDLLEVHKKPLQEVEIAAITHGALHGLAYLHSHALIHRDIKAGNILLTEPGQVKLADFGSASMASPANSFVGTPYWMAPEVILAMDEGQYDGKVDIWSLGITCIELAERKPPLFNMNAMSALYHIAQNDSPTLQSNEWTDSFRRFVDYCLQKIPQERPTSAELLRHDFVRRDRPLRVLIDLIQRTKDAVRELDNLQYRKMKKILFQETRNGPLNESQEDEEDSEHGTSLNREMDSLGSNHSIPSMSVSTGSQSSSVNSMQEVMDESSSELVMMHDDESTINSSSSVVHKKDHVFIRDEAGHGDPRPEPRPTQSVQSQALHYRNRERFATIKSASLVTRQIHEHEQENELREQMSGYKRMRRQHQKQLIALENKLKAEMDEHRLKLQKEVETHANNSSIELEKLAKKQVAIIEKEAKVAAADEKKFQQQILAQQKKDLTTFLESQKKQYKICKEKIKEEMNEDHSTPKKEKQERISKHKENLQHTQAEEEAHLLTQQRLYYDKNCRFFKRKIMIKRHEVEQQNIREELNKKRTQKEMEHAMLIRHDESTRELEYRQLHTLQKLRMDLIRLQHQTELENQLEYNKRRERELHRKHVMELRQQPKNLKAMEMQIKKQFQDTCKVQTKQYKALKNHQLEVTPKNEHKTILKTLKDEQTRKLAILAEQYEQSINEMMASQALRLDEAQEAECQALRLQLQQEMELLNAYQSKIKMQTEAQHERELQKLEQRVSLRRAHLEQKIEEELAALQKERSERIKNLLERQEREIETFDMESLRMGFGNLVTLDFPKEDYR

[10] = molecular target: Calcium/calmodulin-dependent protein kinase type 1 (Homo sapiens) (UniProt Q14012); assay: Inhibition of CaMK1a Lys1 labeling site in human A-375 cells at 0.05 uM by KiNativ Profiling analysis relative to control; format: cell-based
Calcium/calmodulin-dependent protein kinase type 1 (Homo sapiens), sequence (Q14012 whole entry, looked up): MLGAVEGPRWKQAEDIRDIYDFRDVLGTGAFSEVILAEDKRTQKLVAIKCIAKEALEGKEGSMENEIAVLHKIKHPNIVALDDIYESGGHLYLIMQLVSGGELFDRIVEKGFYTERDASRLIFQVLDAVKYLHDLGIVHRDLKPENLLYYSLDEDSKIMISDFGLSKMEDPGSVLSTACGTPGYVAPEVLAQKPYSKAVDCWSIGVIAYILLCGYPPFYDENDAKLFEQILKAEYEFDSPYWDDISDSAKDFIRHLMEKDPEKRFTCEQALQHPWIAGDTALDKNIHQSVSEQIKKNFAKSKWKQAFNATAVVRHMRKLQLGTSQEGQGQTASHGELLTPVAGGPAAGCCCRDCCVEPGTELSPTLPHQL

[11] = molecular target: T3, Dual specificity mitogen-activated protein kinase kinase 3 (Homo sapiens) (UniProt P46734); assay: Inhibition of MAP2K3 Lys2 labeling site in human A-375 cells at 0.05 uM by KiNativ Profiling analysis relative to control; format: cell-based
T3 sequence (whole entry): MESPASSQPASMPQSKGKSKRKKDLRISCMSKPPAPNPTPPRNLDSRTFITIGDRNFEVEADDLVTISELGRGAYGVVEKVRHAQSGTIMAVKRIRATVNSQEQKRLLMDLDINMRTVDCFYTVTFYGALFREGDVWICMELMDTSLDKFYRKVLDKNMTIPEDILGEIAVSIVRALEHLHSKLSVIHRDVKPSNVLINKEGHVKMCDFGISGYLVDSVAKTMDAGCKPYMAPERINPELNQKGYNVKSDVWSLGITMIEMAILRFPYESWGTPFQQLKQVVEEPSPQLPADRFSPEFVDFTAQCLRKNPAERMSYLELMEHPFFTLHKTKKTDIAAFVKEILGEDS

Tyrosine-protein kinase Fes/Fps, sequence (P07332 whole entry): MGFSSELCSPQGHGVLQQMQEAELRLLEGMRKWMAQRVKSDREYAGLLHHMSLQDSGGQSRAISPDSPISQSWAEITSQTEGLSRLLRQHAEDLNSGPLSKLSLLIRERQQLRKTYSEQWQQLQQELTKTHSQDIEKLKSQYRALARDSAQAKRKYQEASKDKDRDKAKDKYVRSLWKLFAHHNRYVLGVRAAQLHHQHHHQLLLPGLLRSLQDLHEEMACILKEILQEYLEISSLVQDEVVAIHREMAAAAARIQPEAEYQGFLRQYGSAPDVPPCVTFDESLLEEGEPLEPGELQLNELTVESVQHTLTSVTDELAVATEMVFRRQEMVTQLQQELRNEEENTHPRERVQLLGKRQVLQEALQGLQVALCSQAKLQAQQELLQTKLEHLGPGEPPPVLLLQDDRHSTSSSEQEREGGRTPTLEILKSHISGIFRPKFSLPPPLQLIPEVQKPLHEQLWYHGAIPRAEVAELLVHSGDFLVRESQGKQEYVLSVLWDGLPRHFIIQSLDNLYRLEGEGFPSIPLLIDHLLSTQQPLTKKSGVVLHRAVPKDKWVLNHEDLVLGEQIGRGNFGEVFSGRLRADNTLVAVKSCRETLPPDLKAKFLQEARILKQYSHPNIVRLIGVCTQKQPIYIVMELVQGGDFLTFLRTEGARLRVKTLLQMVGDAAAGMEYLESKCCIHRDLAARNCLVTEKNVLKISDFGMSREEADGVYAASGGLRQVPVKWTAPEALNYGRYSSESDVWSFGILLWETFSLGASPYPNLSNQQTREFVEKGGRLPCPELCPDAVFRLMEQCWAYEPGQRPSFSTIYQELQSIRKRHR

CNc1cc(Oc2cc(C(=O)Nc3cc(N4CCN(C)CC4)cc(C(F)(F)F)c3)ccc2C)ncn1
inhibition [1]: 11.2%

CCN1CCN(Cc2ccc(NC(=O)c3ccc(C)c(/C=C/c4cnc5[nH]ccc5c4OC)c3)cc2C(F)(F)F)CC1
inhibition [2]: 25.2% | inhibition [3]: > 98% | IC50 [4]: 80.9 nM | inhibition [5]: 35.1% | inhibition [6]: -1.2% | inhibition [7]: 18.3% | inhibition [8]: 37.6% | inhibition [9]: 6.6% | inhibition [10]: 21.5% | inhibition [11]: 2.6%

CNc1cc(Oc2cc(C(=O)Nc3cc(-n4cnc(C)c4)cc(C(F)(F)F)c3)ccc2C)ncn1
inhibition [1]: 20%

CCN1CCN(Cc2ccc(NC(=O)c3ccc(C)c(Oc4ccnc5[nH]ccc45)c3)cc2C(F)(F)F)CC1
inhibition [2]: 86.2% | inhibition [3]: > 98% | IC50 [4]: 56.4 nM | inhibition [5]: 40.5% | inhibition [6]: 4.9% | inhibition [7]: 31.3% | inhibition [8]: 8.8% | inhibition [9]: -5.6% | inhibition [10]: 34.9% | inhibition [11]: 12.6%
